# miR-122 sensor – blocks miR-122 activity in Huh7 sensor cells | activation (reporter increase), % at 12.5 µM | AID 602342 | 340,000 compounds, 0.3% hits | Huh7 miR-122 Renilla luciferase sensor, 48 h; neutral wells = 0, positive control = 100;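 active means mean replicate activation score at least 90 and every replicate individually at or above 90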;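 further: higher luciferase means less miR-122 activity so hits act as miR-122 inhibitors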
# Rtt109 Vps75 – inhibitors of Candida albicans Rtt109/Vps75 histone acetyltransferase; inhibition, % at 34.9 µM; Q5AAJ8; 330,000 compounds, 0.16% hits; AID 540336; purified Rtt109/Vps75, ThioGlo CoA-SH fluorescence, 4 h;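 active means inhibition of at least 50% in every replicate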
# AF4-AF9 inh – blocks AF4 peptide binding to human AF9 | inhibition, % at 10 µM | P42568 | 350,000 compounds, 0.47% hits | AlphaScreen, biotin-AF4 peptide binding to FLAG-AF9 | AID 651704;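 active means every replicate reaching a set inhibition limit, whatever the replicate mean, cut at about 25% in these data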;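 further: 0% = plate neutral control median and 100% = total signal loss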
# Target sequence (P42568 whole entry, looked up): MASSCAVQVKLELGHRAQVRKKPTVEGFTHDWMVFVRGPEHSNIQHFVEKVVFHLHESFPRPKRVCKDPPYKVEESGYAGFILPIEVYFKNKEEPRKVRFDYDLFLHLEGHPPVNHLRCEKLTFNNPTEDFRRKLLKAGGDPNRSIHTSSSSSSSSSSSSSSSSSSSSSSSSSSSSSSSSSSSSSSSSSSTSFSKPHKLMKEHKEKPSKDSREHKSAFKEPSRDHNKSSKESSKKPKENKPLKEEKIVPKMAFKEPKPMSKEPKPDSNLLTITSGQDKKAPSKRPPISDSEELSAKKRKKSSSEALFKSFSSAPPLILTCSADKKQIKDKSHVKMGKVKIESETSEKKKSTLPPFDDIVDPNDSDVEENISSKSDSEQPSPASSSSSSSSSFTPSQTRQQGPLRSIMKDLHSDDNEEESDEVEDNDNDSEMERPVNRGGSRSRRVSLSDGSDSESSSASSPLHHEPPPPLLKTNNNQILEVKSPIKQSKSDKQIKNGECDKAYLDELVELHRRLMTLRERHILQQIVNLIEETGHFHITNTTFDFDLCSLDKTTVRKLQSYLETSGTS
# S100A4 MyoIIA – inhibitors of human S100A4 binding to myosin IIA peptide | P26447 | inhibition, % at 10.7 µM | 360,000 compounds, 0.14% hits | S100A4/TAMRA-MyoIIA peptide fluorescence polarization;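 active means mean inhibition of at least 70% across replicates, with every replicate also reaching that level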
#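 Compound dosing: one dose per compound; test system: human S100A4 monomer with TAMRA-labelled myosin IIA peptide; probe or stimulus: TAMRA-labelled myosin IIA heavy-chain peptide probe, 5 nM; medium: HEPES buffer with Ca2+, pH 7.2; schedule: 5 min incubation before reading; benchmarks: neutral control DMSO, positive control TFP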
# ERAP1 inh – ERAP1 (human) enzyme inhibition | inhibition, % at 10.7 µM | recombinant ERAP1, Leu-AMC fluorescence, 60 min | 340,000 compounds, 0.15% hits | Q9NZ08;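 active means mean replicate inhibition of at least 30%, or all replicates individually reaching that 30% level; inactive means mean below 30% and not every replicate reaching it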;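 further: 0% = neutral control wells and 100% = L-leucinethiol positive control wells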
# An asterisk follows results filed as active; i = inactive; / = no result given; [ ] = dose if it differs, or a comment. In the library only some 0.86% were active in any assay of this set; here they are far more common.
SMILES,miR-122 sensor,Rtt109 Vps75,AF4-AF9 inh,S100A4 MyoIIA,ERAP1 inh
CC1CCCN(C(C(=O)Nc2ccc3c(c2)OCO3)c2ccccc2)C1 (stereo unspecified),7,6,5,-1,/
COc1ccc(-c2ccc3c(c2)[C@@H]2[C@@H](CCN2C(=O)C2CCCCC2)[C@@H](CO)N3C)cc1,-5[16.7 µM],/,-3,-10,1
CN(C)C(CNC(=O)c1ccc(C(=O)c2ccccc2)cc1)c1ccccc1 (stereo unspecified),-21,54*,6,4,-1
COc1cccc(-c2ccc3c(c2)[C@H]2[C@H](CCN2C(=O)NC2CCCCC2)[C@H](CO)N3C)c1,/,/,15,56,-2
COC(=O)CCCCC1SCC2NC(=O)NC21O (stereo unspecified),/,-10,54*,0,2
CCOC(=O)C1CCN(S(=O)(=O)c2ccc(C)c(C(=O)NC3CCCCC3)c2)CC1,-9,-10,0,3,1
O=C(C[C@@H]1C=C[C@@H](NC(=O)Nc2cc(F)ccc2F)[C@H](CO)O1)NCc1ccccn1,/,/,-5,18,-2
Cc1cccc(N2C(S)=C(C#N)C(=O)NC2c2ccco2)c1 (stereo unspecified),0,8,-3,-6,1
COc1ccc(-c2oc3ccccc3c(=O)c2OCC(=O)O)cc1,-6,4,-3,2,-7
C[C@@H]1CN([C@H](C)CO)C(=O)c2cccc(NC(=O)c3ccc(-c4nccs4)cc3)c2O[C@@H]1CN(C)Cc1ccc(C(=O)Nc2ccccc2N)cc1,203*[16.7 µM],/,1,-49,0
C[C@@H]1CCCCO[C@H](CN(C)Cc2ccc(C(=O)O)cc2)[C@@H](C)CN([C@@H](C)CO)C(=O)c2cc(NS(C)(=O)=O)ccc2O1,12[16.7 µM],/,-1,-18,1
C[C@H]1CCCCO[C@H](CN(C)S(=O)(=O)c2ccc(F)cc2)[C@@H](C)CN([C@@H](C)CO)C(=O)c2cc(NS(=O)(=O)c3ccccc3)ccc2O1,11[16.7 µM],/,2,113*,2
CCn1cc(/C=C(\NC(=O)c2cc(OC)c(OC)c(OC)c2)C(=O)NCCCN2CCOCC2)c2ccccc21,0,0,25*,-1,-3
CCC(=O)Nc1ccc2c(c1)C(=O)N(C)C[C@H](OC)[C@@H](C)CN(C(=O)c1ccccn1)[C@H](C)CO2,/,/,32*,4,5
CCCNC(=O)N1CC2(CN(Cc3cccc(F)c3)C2)c2c([nH]c3cc(OC)ccc23)[C@H]1CO,/,/,26*,9,9
C[C@H](CO)N1C[C@H](C)[C@@H](CN(C)Cc2ccc3c(c2)OCO3)Oc2c(NC(=O)Nc3ccccc3)cccc2C1=O,95*[16.7 µM],/,-6,-2,1
CN1c2ccc(C3=CCCCC3)cc2[C@H]2[C@H](CCN2C(=O)C2CC2)[C@@H]1CO,/,/,69*,14,1
Cc1cc(S(=O)(=O)N(Cc2ccccc2F)C2CC2)ccc1-n1cnnn1,143*,11,0,-17,-1
COc1ccc(C2c3[nH]c4ccccc4c3CCN2Cc2cccn2-c2ncccn2)cc1C (stereo unspecified),3,2,31*,-3,-4
CC1CN(C(=O)c2cc3c(=O)n4ccccc4nc3n2C)CC(C)O1 (stereo unspecified),-7,i,-3,2,38*
CCOc1ccc(-n2nnnc2SCC(=O)Nc2ccc(NC(C)=O)cc2)cc1,-5,-30,2,-1,-1
C[C@H](CO)N1C[C@H](C)[C@H](CN(C)Cc2ccncc2)Oc2c(NC(=O)C3CC3)cccc2C1=O,21[16.7 µM],/,-5,126*,-4
COc1ccc(-c2ccc(C3[C@H]4CNC[C@@H]3N4C(=O)Nc3ccc4c(c3)OCO4)cc2)cc1 (stereo partly specified),/,/,20,11,1
CCCNC(=O)N1CC2(CN(Cc3ccc(OC)cc3)C2)c2c(n(C)c3cc(OC)ccc23)[C@@H]1CO,/,/,34*,/,/
CC(=O)N1CCOc2ccc(S(=O)(=O)NCCc3ccccc3)cc21,4,4,3,2,2
CCN(CC)CCCNc1nc2cc(OC)c(OC)cc2c2nc(-c3cccnc3)nn12,-6,79*,/,/,/

# Screens deposited in PubChem BioAssay by Broad Institute.
